Test results as given in ChEMBL document CHEMBL2321736 (ACS Med Chem Lett, 2013).
≈ marks a conversion by molar mass, not a printed value.

Experiments:
[1] = Thermodynamic solubility of the compound at pH 7.4; format: physicochemical; conditions: buffer, read-out: Therm_solubility
Method in brief: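 Thermodynamic solubility measured at pH 7.4.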

[2] = Plasma clearance in Sprague-Dawley rat at 0.5 mg/kg, iv; format: ADME, organism-based; set-up: dose 0.5 mg/kg, route intravenous
Method in brief: (§1)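 Male Sprague−Dawley rats given 0.5 mg/kg iv in 60% NMP solution, n = 3. Brain/plasma value is the unbound brain to unbound plasma AUC ratio after this iv dose.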

[3] = Ratio of unbound drug level in brain to plasma in Sprague-Dawley rat at 0.5 mg/kg, iv; format: ADME, organism-based; set-up: dose 0.5 mg/kg, route intravenous; conditions: read-out: K(p,uu,brain); method in brief: as §1
[4] = Volume of distribution in Sprague-Dawley rat at 0.5 mg/kg, iv; format: ADME, organism-based; set-up: dose 0.5 mg/kg, route intravenous; conditions: in vivo; method in brief: as §1
[5] = Oral bioavailability in beagle dog at 1 mg/kg; format: ADME, organism-based, Canis lupus familiaris; conditions: in vivo
Method in brief: (§2)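 Male Beagle dogs, n = 3. iv dose 0.5 mg/kg in 30% NMP solution; oral dose 1 mg/kg as aqueous suspension of 1% RC591 + 0.2% tween80.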

[6] = Plasma clearance in beagle dog at 0.5 mg/kg, iv and 1 mg/kg, po; format: ADME, organism-based, Canis lupus familiaris; method in brief: as §2

Structure (SMILES) | solubility thermodynamic [1] [µg/mL] | clearance [2] [mL/min/kg] | Kp uu [3] | Vd [4] [L/kg] | bioavailability [5] [%] | clearance [6] [mL/min/kg]
CNc1nc(Nc2cc(F)c(C(=O)N3CCOCC3)cc2OC)ncc1C(F)(F)F | < 0.9 | – | – | – | – | –
CNc1nc(Nc2cnn(CC(C)(C)O)c2C)ncc1C(F)(F)F | – | 35 | 0.26 | 0.88 | – | –
CNc1nc(Nc2cnn(CC(C)(C)O)c2Cl)ncc1C(F)(F)F | 20 (≈ 54.8 µM) | 21 | 0.37 | 2.5 | 31 | 22
